This is an account of results in PMC9933479 (ACS Omega, 2023).

In general, IC50 refers to the concentration at which inhibition is half-maximal. Low values mean greater potency, high ones weaker potency.

Each structure is given as a SMILES string. “Also recorded” adds a separate entry of the source. Where only a bound is given, the exact number is not on record here.

In one series the test system is MCF-7 (breast carcinoma). Description: MTT assay, cytotoxicity/growth inhibition. It counts as cell-based. The following applies: Homo sapiens. The essentials: (§1)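 Cells were grown in RPMI (A549, HCT-116, PC-3) or DMEM (MCF-7) with 10% FBS at 37 °C and 5% CO2. Seeding per well was […] and PC-3 8 × 10^4 cells. […] MTT 250 μg/mL, 4 h; DMSO; A570; triplicate; mean ± SE.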
A general note: Tetrazolium dyes change colour on reduction, which living cells bring about.

The subject of the next series is HOP62. The experiment in a line: In vitro cytotoxicity, expanded lung cancer panel. It counts as cell-based. To be noted: Homo sapiens, HOP-62.
Series [1] relates to PC-3 (prostate carcinoma). The experiment in a line: MTT assay, cytotoxicity/growth inhibition. In kind it is cell-based. To be noted: Homo sapiens. The essentials:
as §1

The next series has as its system HOP92. The experiment in a line: In vitro cytotoxicity, expanded lung cancer panel. The following applies: Homo sapiens, HOP-92. In kind it is cell-based.
The subject of series [2] is normal human embryonic kidney cells (HEK293). The experiment in a line: Selectivity index versus normal cell line. In kind it is cell-based.
The test system of series [3] is A549 cells. Description: Intracellular ROS, DCFDA/DCFHDA staining. To be noted: A549, DCFDA dye, 48 h. In kind it is cell-based, human. In a few lines: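 Seeded A549 cells (3 × 10^4 per well) adhered 24 h at 37 °C, then received test compound at 1, 3.5 or 5 μM for 48 h. Cells were loaded with 10 μM DCFHDA for 30 min at 37 °C and moved to PBS. Intracellular ROS was imaged by fluorescence microscopy. H2O2 (0.05%) was the positive control.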

A further series has as its system A549 (lung carcinoma). Description: MTT assay, cytotoxicity/growth inhibition. In kind it is cell-based, human. The essentials:
as §1

In series [4] the test system is A549 cells. Description: DAPI staining, nuclear morphology / apoptosis. The following applies: A549, 1, 3.5 and 5 μM, 48 h. In kind it is cell-based, human. In a few lines:
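A549 cells (3 × 10^4 per well) were grown 48 h, then exposed to test compound at 1, 3.5 and 5 μM for 48 h. Cells were washed in PBS, fixed in ice-cold 4% paraformaldehyde for 20 min and permeabilised with 0.25% Triton X-100. Staining was DAPI at 1 μg/mL final for 30 min, read by fluorescence microscopy. Cisplatin 17 μM was the positive control.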

Series [5] relates to HCT-116 (colon carcinoma). Description: MTT assay, cytotoxicity/growth inhibition. It counts as cell-based. The following applies: Homo sapiens. The essentials: as §1
For series [6], the system named is A549 cells. Description: Mitochondrial membrane potential, Rhodamine-123 staining. In kind it is cell-based, human. The following applies: A549, Rh-123 dye, 1, 3.5 and 5 μM, 48 h, versus untreated cells. In a few lines:
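A549 cells (3 × 10^4 per well) adhered 24 h at 37 °C and were treated with test compound at 1, 3.5 and 5 μM for 48 h. They were stained with 10 μM rhodamine-123 for 30 min at 37 °C and washed in PBS. Fluorescence microscopy read mitochondrial membrane potential as Rh-123 fluorescence, compared with untreated cells.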

In the case of `COc1ccc(CC(=O)OCC2=CCC3[C@](C)(CO)[C@H](O)CC[C@@]3(C)[C@@H]2/C=C/C2=CCOC2=O)cc1` (stereo partly drawn) [Compound 9s, ((1S,5R,6R,8aR)-6-Hydroxy-5-(hydroxymethyl)-5,8a-dimethyl-1-((E)-2-(2-oxo-2,5-dihydrofuran-3-yl)vinyl)-1,4,4a,5,6,7,8,8a-octahydronaphthalen-2-yl)methyl 2-(4-Methoxyphenyl)acetate], the IC50 was 14.6 µM with MCF-7 (breast carcinoma) (MCF7); 13 µM with HOP62; over 20 µM in series [1]; 38.6 µM in the series on HOP92; 3.5 µM with A549 (lung carcinoma) (Homo sapiens, A549); over 20 µM in series [5] (HCT-116). Besides, the inhibition at 20 µM in the series with MCF-7 (breast carcinoma) (MCF7, 48 h, read-out: Cytotoxic Activity (% Growth Inhibition)) was determined as 54 ± 0.74%; in series [1] (48 h, read-out: Cytotoxic Activity (% Growth Inhibition)), 27.6 ± 0.89%; in the series with A549 (lung carcinoma) (Homo sapiens, A549, 48 h, read-out: Cytotoxic Activity (% Growth Inhibition), A549, 20 μM concentration, MTT, 48 h), 82%; in [5] (HCT-116, 48 h, read-out: Cytotoxic Activity (% Growth Inhibition)), 4.1 ± 0.97%. In addition, the “selectivity index (SI) wrt HEK cell line” value is given as 13.9 in [2] (A549 versus HEK293), 3.7 in series [2] (HOP62 versus HEK293) and 1.26 in series [2] (HOP92 versus HEK293). In addition, the “intracellular ROS generation” value in the series on A549 cells [3] (1 μM) was “increases reactive oxygen species (ROS); also recorded: significantly induced more ROS generation”. Further, the “intracellular ROS levels” value with A549 cells [3] (3.5 and 5 μM) is listed as “ROS levels decrease”. Besides, the “Cytotoxic Activity (% Growth Inhibition)” value in the series on A549 (lung carcinoma) (A549, 20 μM concentration, MTT, 48 h, 20 µM) is listed as 82.2 ± 0.78%. In addition, the “potency relative to andrographolide (times / fold more potent)” value in the series on A549 (lung carcinoma) (A549, ratio of IC50 values) is about 7. Further, the “nuclear morphology / apoptosis (DAPI staining)” value in the series with A549 cells [4] was “nuclear morphological changes; also recorded: altered staining pattern, apoptotic bodies, and condensed chromatin; also recorded: induces apoptosis”. In addition, the “mitochondrial membrane potential (MMP)” value with A549 cells [6] was “disturbed mitochondrial membrane potential (MMP); also recorded: significant reduction in MMP; also recorded: disturbs mitochondrial membrane potential”.
